From ChEMBL document CHEMBL1139042, “1,3-Disubstituted-imidazo[1,5-a]pyrazines as insulin-like growth-factor-I receptor (IGF-IR) inhibitors” (Bioorg Med Chem Lett, 2007)

What was measured:
[1] = target: T1, Insulin-like growth factor 1 receptor (Homo sapiens, UniProt P08069); assay: Inhibition of human recombinant GST-IGF1R activity
[2] = target: T1, Insulin-like growth factor 1 receptor; assay: Inhibition of IGF1-stimulated phosphorylation of human recombinant IGF1R expressed in NIH3T3 cells; type: cell-based
[3] = Cmax in CD1 mouse at 50 mg/kg, po; type: ADME, organism-based; set-up: dose 50 mg/kg, route oral; details: in vivo
Outline: (§1)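 Female CD-1 mice, 6–10 weeks old, received a single 1 mg/kg IV tail-vein dose or a single 50 mg/kg oral gavage dose. The oral vehicle varied by compound: 30:70 PEG-400:WFI with Labrafil, 50:50 PEG-400:WFI, or 50:50 PEG-400:5% citric acid. Three animals were sacrificed per timepoint and blood was taken into EDTA by cardiac puncture. Plasma (1500g, 10 min) was methanol-precipitated and analysed by HPLC-MS/MS against spiked mouse-plasma calibrants. Parameters came from non-compartmental analysis of median (n=3) concentrations.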

[4] = Half life in CD1 mouse at 1 mg/kg, iv; type: ADME, organism-based; set-up: dose 1 mg/kg, route intravenous; details: in vivo; outline: as §1
[5] = Oral bioavailability in CD1 mouse at 50 mg/kg, po; type: ADME, organism-based; details: in vivo; outline: as §1
[6] = AUC (0 to infinity) in CD1 mouse at 50 mg/kg, po; type: ADME, organism-based; set-up: time infinity, dose 50 mg/kg, route oral; details: plasma; outline: as §1
[7] = target: Casein kinase II subunit alpha (Homo sapiens) (UniProt P68400); assay: Inhibition of CK2 at 10 uM
Outline: (§2)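 Radiometric kinase profiling was run as an outsourced panel on recombinant purified enzymes.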

[8] = target: Platelet-derived growth factor receptor beta (Homo sapiens) (UniProt P09619); assay: Inhibition of PDGFRbeta at 10 uM; outline: as §2
Homo sapiens [9] = organism: Homo sapiens; assay: Inhibition of Cdk2/Cyclin A at 10 uM; outline: as §2
[10] = target: Tyrosine-protein kinase ABL1 (Homo sapiens) (UniProt P00519); assay: Inhibition of Abl at 10 uM; outline: as §2
[11] = target: Serine/threonine-protein kinase Chk2 (Homo sapiens) (UniProt O96017); assay: Inhibition of Chk2 at 10 uM; outline: as §2
Homo sapiens [12] = organism: Homo sapiens; assay: Inhibition of Cdk2/Cyclin E at 10 uM; outline: as §2
[13] = target: Protein kinase C alpha type (Homo sapiens) (UniProt P17252); assay: Inhibition of PKCalpha at 10 uM; outline: as §2
Homo sapiens [14] = organism: Homo sapiens; assay: Inhibition of PKBalpha at 10 uM; outline: as §2
[15] = target: Ribosomal protein S6 kinase beta-1 (Homo sapiens) (UniProt P23443); assay: Inhibition of p70S6K at 10 uM; outline: as §2
[16] = target: Tyrosine-protein kinase Fes/Fps (Homo sapiens) (UniProt P07332); assay: Inhibition of Fes at 10 uM; outline: as §2
[17] = target: RAF proto-oncogene serine/threonine-protein kinase (Homo sapiens) (UniProt P04049); assay: Inhibition of c-Raf at 10 uM; outline: as §2
[18] = target: 3-phosphoinositide-dependent protein kinase 1 (PDPK1) (Homo sapiens) (UniProt O15530); assay: Inhibition of PDK1 at 10 uM
Homo sapiens [19] = organism: Homo sapiens; assay: Inhibition of PKA at 10 uM; outline: as §2
[20] = target: Mitogen-activated protein kinase 1 (ERK2) (Homo sapiens) (UniProt P28482); assay: Inhibition of MAPK2 at 10 uM
[21] = target: T2, Inhibitor of nuclear factor kappa-B kinase subunit beta (Homo sapiens) (UniProt O14920); assay: Inhibition of IKK-beta at 10 uM; outline: as §2
T2 sequence (whole entry): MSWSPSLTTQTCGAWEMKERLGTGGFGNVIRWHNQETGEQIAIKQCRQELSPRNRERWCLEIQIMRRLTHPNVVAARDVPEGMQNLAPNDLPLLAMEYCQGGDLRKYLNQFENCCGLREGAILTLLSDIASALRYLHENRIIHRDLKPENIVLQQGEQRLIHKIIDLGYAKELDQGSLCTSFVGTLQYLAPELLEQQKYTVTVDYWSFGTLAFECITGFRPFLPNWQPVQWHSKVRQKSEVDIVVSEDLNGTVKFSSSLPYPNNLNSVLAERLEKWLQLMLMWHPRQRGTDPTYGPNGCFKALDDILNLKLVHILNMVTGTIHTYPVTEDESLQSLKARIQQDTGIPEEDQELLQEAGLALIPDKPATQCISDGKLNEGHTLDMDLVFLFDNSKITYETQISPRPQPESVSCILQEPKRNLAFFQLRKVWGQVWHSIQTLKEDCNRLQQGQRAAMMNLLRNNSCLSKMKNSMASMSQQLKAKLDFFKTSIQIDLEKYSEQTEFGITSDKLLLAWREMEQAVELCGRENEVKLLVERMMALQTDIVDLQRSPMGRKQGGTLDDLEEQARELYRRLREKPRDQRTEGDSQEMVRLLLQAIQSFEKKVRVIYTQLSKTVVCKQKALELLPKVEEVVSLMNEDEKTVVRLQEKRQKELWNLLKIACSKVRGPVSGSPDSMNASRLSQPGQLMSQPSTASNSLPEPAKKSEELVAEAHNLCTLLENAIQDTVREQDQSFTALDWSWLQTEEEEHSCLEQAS

T1 sequence (P08069 31-736 limits assumed): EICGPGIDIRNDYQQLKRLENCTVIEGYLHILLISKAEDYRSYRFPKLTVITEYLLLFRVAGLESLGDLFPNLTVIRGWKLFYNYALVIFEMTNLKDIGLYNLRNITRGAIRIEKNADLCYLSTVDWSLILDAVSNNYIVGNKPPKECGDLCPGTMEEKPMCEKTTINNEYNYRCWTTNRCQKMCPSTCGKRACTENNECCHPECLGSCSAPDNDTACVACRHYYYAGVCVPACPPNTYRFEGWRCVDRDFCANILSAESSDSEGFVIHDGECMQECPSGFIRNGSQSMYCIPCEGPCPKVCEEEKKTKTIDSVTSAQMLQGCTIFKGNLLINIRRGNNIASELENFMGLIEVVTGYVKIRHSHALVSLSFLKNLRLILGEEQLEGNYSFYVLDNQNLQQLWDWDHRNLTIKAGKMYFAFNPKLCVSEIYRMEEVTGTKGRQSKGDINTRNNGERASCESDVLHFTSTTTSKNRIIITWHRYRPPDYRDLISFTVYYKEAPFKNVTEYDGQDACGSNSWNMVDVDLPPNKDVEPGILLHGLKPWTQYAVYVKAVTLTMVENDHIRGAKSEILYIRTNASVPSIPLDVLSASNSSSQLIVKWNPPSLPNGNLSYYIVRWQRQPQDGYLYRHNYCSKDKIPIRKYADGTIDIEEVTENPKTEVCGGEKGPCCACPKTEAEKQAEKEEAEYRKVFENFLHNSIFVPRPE
T1 sequence (P08069 741-1367 limits assumed): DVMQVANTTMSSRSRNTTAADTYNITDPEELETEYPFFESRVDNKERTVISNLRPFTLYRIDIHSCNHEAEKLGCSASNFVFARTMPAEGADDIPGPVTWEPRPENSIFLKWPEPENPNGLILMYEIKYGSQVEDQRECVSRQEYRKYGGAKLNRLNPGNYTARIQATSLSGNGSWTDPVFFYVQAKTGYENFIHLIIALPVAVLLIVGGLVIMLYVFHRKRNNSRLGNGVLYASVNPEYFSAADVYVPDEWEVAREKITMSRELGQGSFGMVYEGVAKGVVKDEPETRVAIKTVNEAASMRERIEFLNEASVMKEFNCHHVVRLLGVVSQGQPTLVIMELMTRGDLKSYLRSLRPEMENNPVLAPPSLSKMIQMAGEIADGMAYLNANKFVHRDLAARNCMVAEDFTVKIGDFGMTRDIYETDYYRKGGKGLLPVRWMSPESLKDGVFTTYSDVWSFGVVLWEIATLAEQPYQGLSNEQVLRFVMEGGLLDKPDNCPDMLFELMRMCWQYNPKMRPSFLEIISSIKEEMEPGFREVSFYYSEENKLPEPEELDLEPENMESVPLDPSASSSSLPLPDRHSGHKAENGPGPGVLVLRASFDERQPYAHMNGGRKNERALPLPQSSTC
Tyrosine-protein kinase ABL1 (Homo sapiens), sequence (P00519 whole entry): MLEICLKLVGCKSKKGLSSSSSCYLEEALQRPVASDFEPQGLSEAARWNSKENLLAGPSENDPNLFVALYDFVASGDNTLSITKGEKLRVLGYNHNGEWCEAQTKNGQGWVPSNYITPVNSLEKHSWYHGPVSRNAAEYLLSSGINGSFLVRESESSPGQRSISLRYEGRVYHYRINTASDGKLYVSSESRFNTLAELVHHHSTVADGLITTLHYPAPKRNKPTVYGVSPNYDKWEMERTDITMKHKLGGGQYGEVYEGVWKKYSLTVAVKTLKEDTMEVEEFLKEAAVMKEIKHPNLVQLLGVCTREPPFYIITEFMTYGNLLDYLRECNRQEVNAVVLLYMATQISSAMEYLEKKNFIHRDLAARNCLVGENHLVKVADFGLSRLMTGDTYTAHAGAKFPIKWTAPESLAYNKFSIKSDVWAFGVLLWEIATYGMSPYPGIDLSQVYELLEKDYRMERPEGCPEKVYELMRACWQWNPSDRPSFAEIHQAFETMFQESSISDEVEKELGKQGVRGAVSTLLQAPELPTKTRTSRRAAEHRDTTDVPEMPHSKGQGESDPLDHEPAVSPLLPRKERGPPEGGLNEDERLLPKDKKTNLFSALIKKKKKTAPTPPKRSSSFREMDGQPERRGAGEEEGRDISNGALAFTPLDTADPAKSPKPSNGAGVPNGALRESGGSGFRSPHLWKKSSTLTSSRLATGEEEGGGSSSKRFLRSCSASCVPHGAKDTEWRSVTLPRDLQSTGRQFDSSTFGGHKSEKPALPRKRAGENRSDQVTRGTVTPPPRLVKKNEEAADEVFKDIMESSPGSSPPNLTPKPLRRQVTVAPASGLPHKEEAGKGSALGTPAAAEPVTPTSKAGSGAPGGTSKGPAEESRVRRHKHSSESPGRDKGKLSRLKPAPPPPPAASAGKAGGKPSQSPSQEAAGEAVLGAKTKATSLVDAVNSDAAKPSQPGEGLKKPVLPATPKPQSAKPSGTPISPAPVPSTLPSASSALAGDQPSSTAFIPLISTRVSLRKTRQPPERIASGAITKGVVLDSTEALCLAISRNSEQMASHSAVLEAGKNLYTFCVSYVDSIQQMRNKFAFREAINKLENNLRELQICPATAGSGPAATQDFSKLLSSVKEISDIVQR
3-phosphoinositide-dependent protein kinase 1 (PDPK1) (Homo sapiens), sequence (O15530 whole entry, looked up): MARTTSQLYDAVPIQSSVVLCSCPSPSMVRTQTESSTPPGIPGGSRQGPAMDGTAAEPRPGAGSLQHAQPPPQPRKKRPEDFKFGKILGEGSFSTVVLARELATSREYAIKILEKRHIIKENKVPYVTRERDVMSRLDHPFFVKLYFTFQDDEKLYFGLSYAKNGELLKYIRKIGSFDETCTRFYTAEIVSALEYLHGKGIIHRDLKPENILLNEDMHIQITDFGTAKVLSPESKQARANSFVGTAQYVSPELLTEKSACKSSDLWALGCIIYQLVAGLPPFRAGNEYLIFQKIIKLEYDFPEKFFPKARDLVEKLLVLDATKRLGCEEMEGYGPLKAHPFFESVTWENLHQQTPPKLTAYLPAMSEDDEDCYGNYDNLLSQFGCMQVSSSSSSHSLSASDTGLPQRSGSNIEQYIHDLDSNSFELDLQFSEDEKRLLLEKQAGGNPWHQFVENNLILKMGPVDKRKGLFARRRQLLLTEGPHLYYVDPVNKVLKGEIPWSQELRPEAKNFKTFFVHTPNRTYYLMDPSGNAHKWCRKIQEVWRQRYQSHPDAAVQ
Tyrosine-protein kinase Fes/Fps (Homo sapiens), sequence (P07332 whole entry): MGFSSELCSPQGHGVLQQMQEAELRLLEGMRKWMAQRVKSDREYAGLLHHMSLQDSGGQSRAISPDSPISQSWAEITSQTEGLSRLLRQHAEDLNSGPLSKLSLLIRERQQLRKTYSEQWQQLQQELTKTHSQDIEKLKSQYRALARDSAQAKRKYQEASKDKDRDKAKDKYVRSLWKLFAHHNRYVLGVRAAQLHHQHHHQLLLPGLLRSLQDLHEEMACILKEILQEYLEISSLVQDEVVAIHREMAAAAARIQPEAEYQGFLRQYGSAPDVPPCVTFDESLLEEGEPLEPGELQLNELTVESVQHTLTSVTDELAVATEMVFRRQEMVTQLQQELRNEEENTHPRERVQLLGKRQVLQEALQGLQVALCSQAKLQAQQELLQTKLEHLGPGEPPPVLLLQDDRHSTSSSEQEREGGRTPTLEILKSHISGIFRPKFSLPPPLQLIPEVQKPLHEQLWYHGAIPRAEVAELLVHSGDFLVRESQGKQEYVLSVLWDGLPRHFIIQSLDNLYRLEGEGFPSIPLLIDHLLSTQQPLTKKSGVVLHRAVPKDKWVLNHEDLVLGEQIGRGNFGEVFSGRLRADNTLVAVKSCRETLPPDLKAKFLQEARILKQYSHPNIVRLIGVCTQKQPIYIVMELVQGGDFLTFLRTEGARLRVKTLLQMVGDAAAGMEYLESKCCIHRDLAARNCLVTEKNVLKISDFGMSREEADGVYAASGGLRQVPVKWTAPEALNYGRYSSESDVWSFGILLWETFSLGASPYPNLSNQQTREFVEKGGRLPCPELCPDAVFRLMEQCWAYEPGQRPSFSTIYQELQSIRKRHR
Platelet-derived growth factor receptor beta (Homo sapiens), sequence (P09619 whole entry): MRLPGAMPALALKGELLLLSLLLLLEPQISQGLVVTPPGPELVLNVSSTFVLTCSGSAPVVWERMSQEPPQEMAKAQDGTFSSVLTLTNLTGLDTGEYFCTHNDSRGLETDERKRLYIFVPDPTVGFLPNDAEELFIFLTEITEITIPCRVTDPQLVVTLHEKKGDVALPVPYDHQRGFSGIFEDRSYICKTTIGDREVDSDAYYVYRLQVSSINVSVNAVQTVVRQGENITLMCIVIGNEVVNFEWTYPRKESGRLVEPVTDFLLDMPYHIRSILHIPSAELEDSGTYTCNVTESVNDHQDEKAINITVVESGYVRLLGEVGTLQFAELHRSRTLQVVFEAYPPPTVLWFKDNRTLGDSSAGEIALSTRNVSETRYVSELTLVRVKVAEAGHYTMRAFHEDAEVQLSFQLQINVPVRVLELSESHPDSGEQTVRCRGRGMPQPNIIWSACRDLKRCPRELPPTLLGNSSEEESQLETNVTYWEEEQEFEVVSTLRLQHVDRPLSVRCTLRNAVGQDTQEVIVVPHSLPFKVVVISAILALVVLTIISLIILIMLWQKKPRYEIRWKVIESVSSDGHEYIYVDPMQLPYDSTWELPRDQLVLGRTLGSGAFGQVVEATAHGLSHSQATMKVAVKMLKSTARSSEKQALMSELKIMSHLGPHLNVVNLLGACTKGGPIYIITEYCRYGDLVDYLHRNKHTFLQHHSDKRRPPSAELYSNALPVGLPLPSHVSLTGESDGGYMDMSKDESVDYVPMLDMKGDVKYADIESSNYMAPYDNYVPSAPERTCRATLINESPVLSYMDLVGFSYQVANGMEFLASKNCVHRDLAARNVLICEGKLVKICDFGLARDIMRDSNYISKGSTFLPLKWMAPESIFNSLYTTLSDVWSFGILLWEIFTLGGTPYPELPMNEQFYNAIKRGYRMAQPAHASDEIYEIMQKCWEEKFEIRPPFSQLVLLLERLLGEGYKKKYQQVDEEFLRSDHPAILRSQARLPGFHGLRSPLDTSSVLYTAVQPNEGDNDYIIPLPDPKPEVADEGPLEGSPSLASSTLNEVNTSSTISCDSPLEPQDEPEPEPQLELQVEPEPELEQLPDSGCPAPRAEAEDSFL

Row | Compound | IC50 [1] | IC50 [2] | Cmax [3] | half-life [4] | bioavailability [5] | AUC(0-inf) [6] | other results
1 | Nc1nccn2c1c(-c1cccc(OCc3ccccc3)c1)nc2[C@H]1CC[C@H](CN2CCC2)CC1 | 81 nM | 398 nM | – | – | – | – | –
2 | Nc1nccn2c(C3CCC3)nc(-c3ccc(Oc4ccccc4)cc3)c12 | > 10000 nM | – | – | – | – | – | –
3 | NC[C@H]1C[C@@H](c2nc(-c3cccc(OCc4ccccc4)c3)c3c(N)nccn32)C1 | 60 nM | 690 nM | – | – | – | – | –
4 | COc1ccc(-c2nc(C3CCC3)n3ccnc(N)c23)cc1OCc1ccccc1 | 1350 nM | – | – | – | – | – | –
5 | NC[C@H]1CC[C@H](c2nc(-c3cccc(OCc4ccccc4)c3)c3c(N)nccn32)CC1 | 119 nM | 534 nM | 2850 nM | 2.29 h | 47% | 3930 ng·h/mL | inhibition [7]: < 50%; inhibition [8]: < 50%; inhibition (Homo sapiens [9]): < 50%; inhibition [10]: < 50%; inhibition [11]: < 50%; inhibition (Homo sapiens [12]): < 50%; inhibition [13]: < 50%; inhibition (Homo sapiens [14]): < 50%; inhibition [15]: < 50%; inhibition [16]: < 50%; inhibition [17]: < 50%; inhibition [18]: < 50%; inhibition (Homo sapiens [19]): < 50%; inhibition [20]: < 50%; inhibition [21]: < 50%

Second part, led by results:

Row | IC50 [1] | IC50 [2] | Cmax [3] | half-life [4] | bioavailability [5] | AUC(0-inf) [6] | Compound | other results
6 | 606 nM | 1160 nM | 860 nM | 1.3 h | 47% | 1760 ng·h/mL | Nc1nccn2c(C3CCC3)nc(-c3cccc(OCc4ccccc4)c3)c12 | –
7 | 228 nM | 560 nM | – | – | – | – | NC[C@H]1CC[C@@H](c2nc(-c3cccc(OCc4ccccc4)c3)c3c(N)nccn32)CC1 | –
8 | – | – | 2220 nM | 0.63 h | 34% | 1320 ng·h/mL | Nc1nccn2c1c(-c1cccc(OCc3ccccc3)c1)nc2[C@H]1CC[C@H](C(N)=O)CC1 | –
